Laboratory results: ChEMBL document CHEMBL1759890, “3,5-Disubstituted-indole-7-carboxamides: the discovery of a novel series of potent, selective inhibitors of IKK-β” (Bioorg Med Chem Lett, 2011)
Converted amounts (≈) assume the structure as drawn.

Experiments:
[1] = target: T1, Inhibitor of nuclear factor kappa-B kinase subunit beta (Homo sapiens, UniProt O14920); test: Inhibition of IKK-beta
T1 sequence (O14920 whole entry): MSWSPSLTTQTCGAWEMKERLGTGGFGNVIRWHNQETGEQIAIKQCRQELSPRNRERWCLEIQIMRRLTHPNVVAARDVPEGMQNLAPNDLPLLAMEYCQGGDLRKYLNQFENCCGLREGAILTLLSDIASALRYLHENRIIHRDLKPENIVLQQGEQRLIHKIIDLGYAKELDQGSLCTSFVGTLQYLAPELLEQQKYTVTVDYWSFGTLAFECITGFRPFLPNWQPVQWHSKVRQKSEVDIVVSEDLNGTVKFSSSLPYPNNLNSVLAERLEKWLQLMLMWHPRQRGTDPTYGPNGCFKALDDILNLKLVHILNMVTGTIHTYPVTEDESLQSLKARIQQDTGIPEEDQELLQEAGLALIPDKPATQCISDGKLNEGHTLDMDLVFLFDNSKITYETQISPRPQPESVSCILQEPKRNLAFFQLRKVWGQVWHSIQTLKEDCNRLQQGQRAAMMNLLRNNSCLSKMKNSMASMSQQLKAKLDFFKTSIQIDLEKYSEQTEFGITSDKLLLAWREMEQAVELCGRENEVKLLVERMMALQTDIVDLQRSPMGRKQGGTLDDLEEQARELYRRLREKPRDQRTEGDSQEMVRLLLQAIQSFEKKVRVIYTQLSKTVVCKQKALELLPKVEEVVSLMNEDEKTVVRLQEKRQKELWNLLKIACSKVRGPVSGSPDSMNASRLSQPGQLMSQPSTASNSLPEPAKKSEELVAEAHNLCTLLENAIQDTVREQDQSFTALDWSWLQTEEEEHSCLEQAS

[2] = target: T2, Inhibitor of nuclear factor kappa-B kinase subunit alpha (Homo sapiens, UniProt O15111); test: Inhibition of IKK-alpha
T2 sequence (O15111 whole entry): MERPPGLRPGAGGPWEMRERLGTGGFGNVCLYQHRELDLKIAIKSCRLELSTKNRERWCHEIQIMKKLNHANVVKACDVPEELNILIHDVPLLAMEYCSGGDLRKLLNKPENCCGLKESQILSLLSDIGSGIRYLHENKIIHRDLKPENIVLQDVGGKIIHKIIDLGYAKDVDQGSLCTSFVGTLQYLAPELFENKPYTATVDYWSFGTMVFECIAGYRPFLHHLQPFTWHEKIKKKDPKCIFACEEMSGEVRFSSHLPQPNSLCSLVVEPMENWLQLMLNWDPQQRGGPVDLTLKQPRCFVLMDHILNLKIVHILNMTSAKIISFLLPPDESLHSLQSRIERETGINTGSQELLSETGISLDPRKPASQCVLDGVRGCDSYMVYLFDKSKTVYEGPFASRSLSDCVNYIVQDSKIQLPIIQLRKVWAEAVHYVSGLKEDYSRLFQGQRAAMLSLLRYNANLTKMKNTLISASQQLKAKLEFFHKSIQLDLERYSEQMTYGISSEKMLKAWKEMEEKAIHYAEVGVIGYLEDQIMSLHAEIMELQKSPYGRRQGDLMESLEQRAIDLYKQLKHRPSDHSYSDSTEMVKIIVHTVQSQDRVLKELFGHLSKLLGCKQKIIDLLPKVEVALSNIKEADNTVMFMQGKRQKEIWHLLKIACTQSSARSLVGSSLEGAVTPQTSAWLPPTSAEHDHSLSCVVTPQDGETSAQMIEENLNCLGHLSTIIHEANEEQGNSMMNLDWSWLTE
Method in brief: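 Done the same way as the IKK-β TR-FRET assay but with 6-His-tagged full-length IKK-α. Buffer is 50 mM HEPES, 10 mM MgCl₂, 1 mM CHAPS pH 7.4, 1 mM DTT, 0.01% w/v BSA. GST-IκBα substrate 25 nM final, ATP 1 μM final, DMSO below 5% final. Error about ±0.3 log units.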

PBMC = test: Antiinflammatory activity in human PBMC assessed as inhibition of LPS-induced TNF-alpha production; type: functional, cell-based
Method in brief: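 Human peripheral blood mononuclear cells stimulated with LPS. Read-out is inhibition of TNF-α production, reported as pIC50.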

[3] = target: T3, Inhibitor of nuclear factor kappa-B kinase subunit epsilon (Homo sapiens, UniProt Q14164); test: Inhibition of IKK-epsilon
T3 sequence (Q14164 whole entry): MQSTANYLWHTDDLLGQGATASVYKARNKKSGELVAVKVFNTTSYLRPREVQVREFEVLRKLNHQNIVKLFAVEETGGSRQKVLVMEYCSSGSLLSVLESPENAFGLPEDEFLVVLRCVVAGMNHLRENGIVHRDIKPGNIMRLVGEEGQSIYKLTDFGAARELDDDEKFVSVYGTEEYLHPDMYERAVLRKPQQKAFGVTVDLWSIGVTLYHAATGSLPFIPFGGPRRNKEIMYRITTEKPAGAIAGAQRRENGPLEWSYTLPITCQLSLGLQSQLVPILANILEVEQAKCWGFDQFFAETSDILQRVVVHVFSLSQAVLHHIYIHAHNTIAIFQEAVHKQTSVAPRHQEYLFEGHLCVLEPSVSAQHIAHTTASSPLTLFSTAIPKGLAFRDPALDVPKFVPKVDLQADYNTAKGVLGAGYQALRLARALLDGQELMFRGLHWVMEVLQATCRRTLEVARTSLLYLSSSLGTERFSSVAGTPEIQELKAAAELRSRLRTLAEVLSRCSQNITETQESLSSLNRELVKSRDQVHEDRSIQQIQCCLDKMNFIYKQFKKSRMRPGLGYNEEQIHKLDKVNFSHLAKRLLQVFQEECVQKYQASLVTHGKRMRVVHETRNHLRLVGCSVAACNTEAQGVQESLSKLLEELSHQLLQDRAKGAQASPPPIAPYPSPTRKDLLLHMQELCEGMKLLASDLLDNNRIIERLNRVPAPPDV

[4] = target: T4, Serine/threonine-protein kinase TBK1 (Homo sapiens, UniProt Q9UHD2); test: Inhibition of TBK-1
T4 sequence (Q9UHD2 whole entry): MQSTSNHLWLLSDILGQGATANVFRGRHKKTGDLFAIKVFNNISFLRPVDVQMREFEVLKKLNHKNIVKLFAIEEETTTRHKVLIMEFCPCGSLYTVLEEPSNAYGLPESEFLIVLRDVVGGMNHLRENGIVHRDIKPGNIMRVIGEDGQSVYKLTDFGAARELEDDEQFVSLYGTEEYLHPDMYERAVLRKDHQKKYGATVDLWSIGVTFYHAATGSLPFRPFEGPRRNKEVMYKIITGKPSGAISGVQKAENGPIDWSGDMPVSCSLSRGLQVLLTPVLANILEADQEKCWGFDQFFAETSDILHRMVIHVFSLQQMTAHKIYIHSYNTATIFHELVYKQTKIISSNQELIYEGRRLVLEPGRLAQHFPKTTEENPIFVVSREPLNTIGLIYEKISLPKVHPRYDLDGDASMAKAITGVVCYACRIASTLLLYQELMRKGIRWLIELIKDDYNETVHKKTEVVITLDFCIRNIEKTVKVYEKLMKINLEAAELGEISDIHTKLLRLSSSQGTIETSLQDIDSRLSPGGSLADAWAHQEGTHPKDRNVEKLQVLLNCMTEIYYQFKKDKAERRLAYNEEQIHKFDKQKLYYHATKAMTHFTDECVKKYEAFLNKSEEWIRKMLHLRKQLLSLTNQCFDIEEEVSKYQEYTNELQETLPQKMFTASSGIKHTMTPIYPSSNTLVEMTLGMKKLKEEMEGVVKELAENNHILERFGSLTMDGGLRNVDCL

[5] = target: Macrophage colony-stimulating factor 1 receptor (Homo sapiens, UniProt P07333); test: Inhibition of c-FMS
[6] = target: Tyrosine-protein kinase BTK (Homo sapiens, UniProt Q06187); test: Inhibition of BTK
[7] = Aqueous solubility of the compound; type: physicochemical
serum albumin = serum albumin (Homo sapiens, UniProt P02768); test: Binding affinity to human serum albumin; type: ADME; conditions: read-out: PB
[8] = Oral bioavailability in rat; type: ADME, organism-based; conditions: in vivo

Sequence of serum albumin (P02768 whole entry): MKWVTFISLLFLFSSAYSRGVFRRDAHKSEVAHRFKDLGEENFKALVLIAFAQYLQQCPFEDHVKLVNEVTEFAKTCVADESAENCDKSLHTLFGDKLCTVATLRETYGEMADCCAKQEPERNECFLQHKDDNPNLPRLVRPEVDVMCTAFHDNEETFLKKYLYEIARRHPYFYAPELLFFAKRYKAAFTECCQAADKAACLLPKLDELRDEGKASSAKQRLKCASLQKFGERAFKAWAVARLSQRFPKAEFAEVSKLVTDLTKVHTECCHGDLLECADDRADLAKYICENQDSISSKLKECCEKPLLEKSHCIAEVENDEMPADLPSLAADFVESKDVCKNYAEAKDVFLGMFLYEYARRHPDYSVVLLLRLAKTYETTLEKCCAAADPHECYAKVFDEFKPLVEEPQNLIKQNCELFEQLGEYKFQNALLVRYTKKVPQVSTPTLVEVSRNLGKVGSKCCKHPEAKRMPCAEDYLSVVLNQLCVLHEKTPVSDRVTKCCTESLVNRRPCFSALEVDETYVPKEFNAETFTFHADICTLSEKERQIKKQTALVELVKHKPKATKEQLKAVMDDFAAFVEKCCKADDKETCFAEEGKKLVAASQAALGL
Sequence of Macrophage colony-stimulating factor 1 receptor (P07333 whole entry): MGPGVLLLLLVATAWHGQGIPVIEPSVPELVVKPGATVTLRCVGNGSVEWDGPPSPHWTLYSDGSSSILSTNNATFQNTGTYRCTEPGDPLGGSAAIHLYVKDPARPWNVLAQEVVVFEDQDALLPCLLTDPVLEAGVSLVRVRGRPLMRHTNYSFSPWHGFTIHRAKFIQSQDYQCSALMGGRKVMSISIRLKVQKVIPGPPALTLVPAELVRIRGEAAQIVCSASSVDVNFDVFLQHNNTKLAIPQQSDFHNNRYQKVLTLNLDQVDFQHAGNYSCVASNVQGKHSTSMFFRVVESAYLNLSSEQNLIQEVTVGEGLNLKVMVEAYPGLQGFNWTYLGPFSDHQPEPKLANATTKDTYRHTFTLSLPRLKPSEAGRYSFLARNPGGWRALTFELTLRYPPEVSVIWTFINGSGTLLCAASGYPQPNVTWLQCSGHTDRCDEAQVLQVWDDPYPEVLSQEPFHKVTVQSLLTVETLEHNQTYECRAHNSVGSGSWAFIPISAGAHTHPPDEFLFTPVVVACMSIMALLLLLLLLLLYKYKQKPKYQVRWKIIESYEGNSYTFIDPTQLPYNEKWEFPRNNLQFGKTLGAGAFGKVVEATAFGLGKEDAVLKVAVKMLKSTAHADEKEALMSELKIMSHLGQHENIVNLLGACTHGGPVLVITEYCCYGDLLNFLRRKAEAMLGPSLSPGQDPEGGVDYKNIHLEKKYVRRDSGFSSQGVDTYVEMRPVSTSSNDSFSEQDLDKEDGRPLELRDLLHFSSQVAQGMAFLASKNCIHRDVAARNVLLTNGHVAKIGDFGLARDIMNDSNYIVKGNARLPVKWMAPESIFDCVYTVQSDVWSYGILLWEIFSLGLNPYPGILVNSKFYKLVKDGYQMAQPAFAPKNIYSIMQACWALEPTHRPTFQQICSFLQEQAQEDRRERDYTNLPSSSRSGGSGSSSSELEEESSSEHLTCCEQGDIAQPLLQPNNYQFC
Sequence of Tyrosine-protein kinase BTK (Q06187 whole entry): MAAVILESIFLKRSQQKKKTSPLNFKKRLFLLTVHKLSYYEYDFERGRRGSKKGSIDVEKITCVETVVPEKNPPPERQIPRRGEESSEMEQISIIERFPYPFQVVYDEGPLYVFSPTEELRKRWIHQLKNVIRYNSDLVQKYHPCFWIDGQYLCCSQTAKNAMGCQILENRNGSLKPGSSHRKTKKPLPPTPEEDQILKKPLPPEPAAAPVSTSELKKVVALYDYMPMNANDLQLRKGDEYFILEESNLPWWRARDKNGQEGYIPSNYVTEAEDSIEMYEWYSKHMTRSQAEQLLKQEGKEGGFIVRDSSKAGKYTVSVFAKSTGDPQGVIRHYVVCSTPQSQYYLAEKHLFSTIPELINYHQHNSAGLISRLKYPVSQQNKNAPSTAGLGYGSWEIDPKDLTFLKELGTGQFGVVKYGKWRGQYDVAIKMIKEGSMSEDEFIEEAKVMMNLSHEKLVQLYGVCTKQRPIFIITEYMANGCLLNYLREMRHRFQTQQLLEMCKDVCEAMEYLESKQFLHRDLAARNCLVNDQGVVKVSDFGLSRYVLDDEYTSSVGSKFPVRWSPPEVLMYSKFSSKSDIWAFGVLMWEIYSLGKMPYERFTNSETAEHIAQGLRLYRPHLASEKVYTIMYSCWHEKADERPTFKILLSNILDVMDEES

## NC(=O)c1cc(Br)cc2c3c([nH]c12)CCCC3
[1]
  IC50: 2510 nM

## O=C(O)c1cc(-c2ccccc2)cc2cc[nH]c12
[1]
  IC50: > 15800 nM

## NC(=O)c1cc(-c2ccccc2)cc2cc[nH]c12
[1]
  IC50: 1580 nM
[2]
  IC50: 10000 nM

## N#Cc1cccc(-c2cc(C(N)=O)c3[nH]ccc3c2)c1
[1]
  IC50: 1580 nM
[2]
  IC50: 10000 nM

## CS(=O)(=O)Nc1ccc(-c2cc(C(N)=O)c3[nH]ccc3c2)cc1
[1]
  IC50: 501 nM
[2]
  IC50: 3980 nM

## NC(=O)c1cc(-c2ccccc2Cl)cc2cc[nH]c12
[1]
  IC50: 6310 nM
[2]
  IC50: > 15800 nM

## NC(=O)c1cc(-c2cccc(Cl)c2)cc2cc[nH]c12
[1]
  IC50: 794 nM
[2]
  IC50: 5010 nM

## NC(=O)c1cc(-c2ccc(Cl)cc2)cc2cc[nH]c12
[1]
  IC50: 316 nM
[2]
  IC50: 6310 nM

## NC(=O)c1cc(-c2cccc(CO)c2)cc2cc[nH]c12
[1]
  IC50: 2510 nM
[2]
  IC50: 15800 nM

## NC(=O)c1cc(-c2ccc(CO)cc2)cc2cc[nH]c12
[1]
  IC50: 1260 nM
[2]
  IC50: 15800 nM

## COc1ccncc1-c1cc(C(N)=O)c2[nH]ccc2c1
[1]
  IC50: 1580 nM
[2]
  IC50: 12600 nM

## NC(=O)c1cc(-c2cc3ccccc3o2)cc2cc[nH]c12
[1]
  IC50: 501 nM
[2]
  IC50: 3980 nM

## NC(=O)c1cc(-c2ccccc2)cc2c(C3CCCNC3)c[nH]c12 (centres undefined)
[1]
  IC50: 158 nM
[2]
  IC50: 1580 nM
PBMC
  IC50: 631 nM
[3]
  IC50: > 3160 nM
[4]
  IC50: > 3160 nM
[5]
  IC50: 1580 nM
[6]
  IC50: 1260 nM
[7]
  solubility: 136 µg/mL (≈ 426 µM)
Serum albumin
  fraction unbound: 0.09
[8]
  bioavailability: 22%

## NC(=O)c1cc(-c2ccccc2)cc2c(C3CCNCC3)c[nH]c12
[1]
  IC50: 501 nM
[2]
  IC50: 10000 nM

## CC(C)S(=O)(=O)N1CCC(c2c[nH]c3c(C(N)=O)cc(-c4ccccc4)cc23)CC1
[1]
  IC50: 20 nM
[2]
  IC50: 3160 nM

## CCS(=O)(=O)N1CCC(c2c[nH]c3c(C(N)=O)cc(-c4ccccc4)cc23)CC1
[1]
  IC50: 25.1 nM
[2]
  IC50: 2000 nM

## NC(=O)c1cc(-c2ccccc2)cc2c(C3CCN(S(=O)(=O)c4ccc(Cl)cc4)CC3)c[nH]c12
[1]
  IC50: 398 nM
[2]
  IC50: 7940 nM

## CCc1ccc(-c2cc(C(N)=O)c(NC(N)=O)s2)cc1
[1]
  IC50: 7.94 nM

## CN(C)C(=O)c1cc(-c2ccccc2)cc2cc[nH]c12
[1]
  IC50: > 15800 nM

## NC(=O)c1cc(-c2cncnc2)cc2cc[nH]c12
[1]
  IC50: 5010 nM
[2]
  IC50: 15800 nM
